Calls of active or inactive are those of the source. No cut-off for these calls is given here.
Tests used:
[1] = tested on: Blood; test: Biodistribution in NMRI mouse blood at 37 MBq/mL, iv after 2 mins postinjection by gamma counting; assay type: ADME, organism-based; details: in vivo
How it was run: (§1)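 Normal mice given the 11C tracer i.v.; killed by decapitation at 2 or 60 min p.i. (n = 4 per time point). Blood collected in tared tube and weighed; organs dissected and weighed, then gamma-counted. Counts background-corrected and expressed as %ID per organ or %ID/g tissue.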

[2] = tested on: Blood; test: Biodistribution in NMRI mouse blood at 37 MBq/mL, iv after 60 mins postinjection by gamma counting; assay type: ADME, organism-based; details: in vivo, 1 h; how it was run: as §1
[3] = tested on: Kidney; test: Biodistribution in NMRI mouse kidney at 37 MBq/mL, iv after 2 mins postinjection assessed per gram of tissue by gamma counting; assay type: ADME, organism-based; details: in vivo; how it was run: as §1
[4] = tested on: Kidney; test: Biodistribution in NMRI mouse kidney at 37 MBq/mL, iv after 60 mins postinjection assessed per gram of tissue by gamma counting; assay type: ADME, organism-based; details: in vivo, 1 h; how it was run: as §1
[5] = tested on: Liver; test: Biodistribution in NMRI mouse liver at 37 MBq/mL, iv after 2 mins postinjection assessed per gram of tissue by gamma counting; assay type: ADME, organism-based; details: in vivo; how it was run: as §1
[6] = tested on: Liver; test: Biodistribution in NMRI mouse liver at 37 MBq/mL, iv after 60 mins postinjection assessed per gram of tissue by gamma counting; assay type: ADME, organism-based; details: in vivo, 1 h; how it was run: as §1
[7] = Biodistribution in NMRI mouse cerebrum at 37 MBq/mL, iv after 2 mins postinjection assessed per gram of tissue by gamma counting; assay type: ADME, organism-based; details: in vivo; how it was run: as §1
[8] = Biodistribution in NMRI mouse cerebrum at 37 MBq/mL, iv after 60 mins postinjection assessed per gram of tissue by gamma counting; assay type: ADME, organism-based; details: in vivo, 1 h; how it was run: as §1
[9] = tested on: Cerebellum; test: Biodistribution in NMRI mouse cerebellum at 37 MBq/mL, iv after 2 mins postinjection assessed per gram of tissue by gamma counting; assay type: ADME, organism-based; details: in vivo; how it was run: as §1
[10] = tested on: Cerebellum; test: Biodistribution in NMRI mouse cerebellum at 37 MBq/mL, iv after 60 mins postinjection assessed per gram of tissue by gamma counting; assay type: ADME, organism-based; details: in vivo, 1 h; how it was run: as §1
[11] = tested on: Blood; test: Biodistribution in NMRI mouse blood at 37 MBq/mL, iv after 2 mins postinjection assessed per gram of tissue by gamma counting; assay type: ADME, organism-based; details: in vivo; how it was run: as §1
[12] = tested on: Blood; test: Biodistribution in NMRI mouse blood at 37 MBq/mL, iv after 60 mins postinjection assessed per gram of tissue by gamma counting; assay type: ADME, organism-based; details: in vivo, 1 h; how it was run: as §1
[13] = tested on: Blood; test: Blood clearance in NMRI mouse assessed ratio of %ID in blood after 2 mins to %ID in blood after 60 mins at 37 MBq/mL, iv; assay type: ADME, tissue-based
How it was run: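 Normal mice given i.v. 11C tracer; blood collected at 2 and 60 min p.i. (n = 4 per time point), weighed and gamma-counted. Clearance expressed as the ratio of %ID/g blood at 2 min to %ID/g blood at 60 min.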

[14] = Biodistribution in NMRI mouse hepatobiliary system at 37 MBq/mL, iv after 60 mins postinjection by gamma counting; assay type: ADME, organism-based; details: in vivo, 1 h; how it was run: as §1
[15] = Partition coefficient, log P in Octanol and 0.025 M phosphate buffer at pH7.4 by gamma counter; assay type: physicochemical; details: octanol/0.025 M phosphate buffer, pH 7.4
How it was run: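 HPLC-purified 11C tracer added to 1-octanol and 2 ml 0.025 M phosphate buffer pH 7.4. Vortexed 3 min at room temperature, centrifuged 2700 g for 10 min. Aliquots of each phase weighed and gamma-counted; P = (cpm/ml octanol)/(cpm/ml buffer). Triplicate.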

[16] = Biodistribution in NMRI mouse urine at 37 MBq/mL, iv after 2 mins postinjection by gamma counting; assay type: ADME, organism-based; details: in vivo; how it was run: as §1
[17] = Biodistribution in NMRI mouse urine at 37 MBq/mL, iv after 60 mins postinjection by gamma counting; assay type: ADME, organism-based; details: in vivo, 1 h; how it was run: as §1
[18] = tested on: Kidney; test: Biodistribution in NMRI mouse kidney at 37 MBq/mL, iv after 2 mins postinjection by gamma counting; assay type: ADME, organism-based; details: in vivo; how it was run: as §1
[19] = tested on: Kidney; test: Biodistribution in NMRI mouse kidney at 37 MBq/mL, iv after 60 mins postinjection by gamma counting; assay type: ADME, organism-based; details: in vivo, 1 h; how it was run: as §1
[20] = tested on: Liver; test: Biodistribution in NMRI mouse liver at 37 MBq/mL, iv after 2 mins postinjection by gamma counting; assay type: ADME, organism-based; details: in vivo; how it was run: as §1
[21] = tested on: Liver; test: Biodistribution in NMRI mouse liver at 37 MBq/mL, iv after 60 mins postinjection by gamma counting; assay type: ADME, organism-based; details: in vivo, 1 h; how it was run: as §1
[22] = tested on: Intestine; test: Biodistribution in NMRI mouse intestine at 37 MBq/mL, iv after 2 mins postinjection by gamma counting; assay type: ADME, organism-based; details: in vivo; how it was run: as §1
[23] = tested on: Intestine; test: Biodistribution in NMRI mouse intestine at 37 MBq/mL, iv after 60 mins postinjection by gamma counting; assay type: ADME, organism-based; details: in vivo, 1 h; how it was run: as §1
[24] = Biodistribution in NMRI mouse cerebrum at 37 MBq/mL, iv after 2 mins postinjection by gamma counting; assay type: ADME, organism-based; details: in vivo; how it was run: as §1
[25] = Biodistribution in NMRI mouse cerebrum at 37 MBq/mL, iv after 60 mins postinjection by gamma counting; assay type: ADME, organism-based; details: in vivo, 1 h; how it was run: as §1
[26] = tested on: Cerebellum; test: Biodistribution in NMRI mouse cerebellum at 37 MBq/mL, iv after 2 mins postinjection by gamma counting; assay type: ADME, organism-based; details: in vivo; how it was run: as §1
[27] = tested on: Cerebellum; test: Biodistribution in NMRI mouse cerebellum at 37 MBq/mL, iv after 60 mins postinjection by gamma counting; assay type: ADME, organism-based; details: in vivo, 1 h; how it was run: as §1
[28] = target: T1, Amyloid-beta precursor protein (Homo sapiens, UniProt P05067); test: Displacement of [125I]IMPY from beta-amyloid plaques in brain homogenate of patient with Alzheimer's disease by gamma counting; assay type: tissue-based
How it was run: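 Gray-matter homogenates of post-mortem AD cortex in PBS pH 7.4, about 100 mg wet tissue/ml. Incubated 2 h at 37 °C, then GF/B vacuum filtration, two PBS washes, gamma counting. Ki from non-linear regression using Ki = IC50/(1+L/Kd).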

[29] = target: T1, Amyloid-beta precursor protein; test: Binding affinity to beta-amyloid plaques in subiculum of transgenic mouse overexpressing human APP at 1 uM by fluorescence microscopy; assay type: tissue-based
How it was run: (§2)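 Paraffin 8 µm sagittal sections of transgenic APP (London mutation) mouse brain or post-mortem human AD brain; xylol and graded-ethanol deparaffinization, then 1 h incubation with cold compound; tap-water rinse, Mowiol-DABCO mounting. Fluorescence microscopy with UV filter set (excitation 355–425 nm, emission 470 nm longpass). Neighbouring sections immunostained with pan Aβ or AβN25 antibody to check co-localization.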

[30] = target: T1, Amyloid-beta precursor protein; test: Binding affinity to beta-amyloid plaques in cortex of patient with Alzheimer's disease at 1 uM by fluorescence microscopy; how it was run: as §2
[31] = target: T1, Amyloid-beta precursor protein; test: Binding affinity to fibrillar beta-amyloid plaques in cortex of patient with Alzheimer's disease at 1 uM by fluorescence microscopy; how it was run: as §2
[32] = target: T1, Amyloid-beta precursor protein; test: Binding affinity to vascular beta-amyloid plaques in vibratome section of transgenic mouse cortex overexpressing human APP at 1 uM by fluorescence microscopy
How it was run: (§3)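 Vibratome sections of transgenic APP (London mutation) mouse brain cortex incubated with cold compound. Fluorescence microscopy with UV filter set (excitation 355–425 nm, emission 470 nm longpass). For co-localization, one section was incubated first with AβN25 antibody and then with compound.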

[33] = target: T1, Amyloid-beta precursor protein; test: Binding affinity to vascular beta-amyloid plaques in vibratome section of transgenic mouse overexpressing human APP at 0.1 uM by fluorescence microscopy; details: 1 uM, in the assay text read “at 1 uM” for “at 0.1 uM”; how it was run: as §3
[34] = target: T1, Amyloid-beta precursor protein; test: Binding affinity to core beta-amyloid plaques in vibratome section of transgenic mouse overexpressing human APP at 1 uM by fluorescence microscopy; how it was run: as §3

T1 sequence (P05067 whole entry): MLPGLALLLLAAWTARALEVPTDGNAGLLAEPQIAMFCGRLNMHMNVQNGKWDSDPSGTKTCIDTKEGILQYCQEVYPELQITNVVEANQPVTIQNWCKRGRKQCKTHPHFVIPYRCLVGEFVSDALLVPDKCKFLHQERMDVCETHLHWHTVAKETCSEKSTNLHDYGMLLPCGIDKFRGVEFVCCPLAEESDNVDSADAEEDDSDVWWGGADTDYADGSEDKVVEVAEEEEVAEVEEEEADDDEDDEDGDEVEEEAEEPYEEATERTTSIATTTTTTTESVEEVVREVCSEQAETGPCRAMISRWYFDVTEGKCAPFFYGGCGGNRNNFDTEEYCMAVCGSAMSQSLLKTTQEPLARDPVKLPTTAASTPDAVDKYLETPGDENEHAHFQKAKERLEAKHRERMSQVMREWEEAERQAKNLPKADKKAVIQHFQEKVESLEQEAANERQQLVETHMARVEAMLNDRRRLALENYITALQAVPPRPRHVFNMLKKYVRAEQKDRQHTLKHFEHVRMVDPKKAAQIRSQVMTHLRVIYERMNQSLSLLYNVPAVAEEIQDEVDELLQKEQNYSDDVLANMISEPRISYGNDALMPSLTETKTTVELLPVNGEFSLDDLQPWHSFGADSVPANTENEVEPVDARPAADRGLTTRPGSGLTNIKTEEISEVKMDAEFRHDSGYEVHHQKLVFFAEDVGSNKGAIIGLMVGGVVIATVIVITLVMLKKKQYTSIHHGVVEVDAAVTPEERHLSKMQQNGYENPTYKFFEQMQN

Structure (SMILES) | Drug uptake [1] | Drug uptake [2] | Drug uptake [3] | Drug uptake [4] | Drug uptake [5] | Drug uptake [6] | Drug uptake [7] | Drug uptake [8] | Drug uptake [9] | Drug uptake [10] | Drug uptake [11] | Drug uptake [12] | Drug uptake [16] | Drug uptake [17] | Drug uptake [18] | Drug uptake [19] | Drug uptake [20] | Drug uptake [21] | Drug uptake [22] | Drug uptake [23] | further results
[11CH3]Nc1ccc(-c2nc3c(O)cccc3s2)cc1 | 13.8 %ID | 2.3 %ID | 19.4 % ID/g | 1.2 % ID/g | 11.1 % ID/g | 3.7 % ID/g | 3.8 % ID/g | 0.3 % ID/g | 2.7 % ID/g | 0.6 % ID/g | 6.5 % ID/g | 1 % ID/g | 0.2 %ID | 22.7 %ID | 10.6 %ID | 0.6 %ID | 21.2 %ID | 6.4 %ID | 12 %ID | 52.3 %ID | Ratio [13]: 6; Drug uptake [14]: 59 %ID; logD [15]: 3.18; Drug uptake [24]: 1.2 %ID; Drug uptake [25]: 0.1 %ID; Drug uptake [26]: 0.2 %ID; Drug uptake [27]: 0 %ID
CNc1ccc(-c2nc3c(O)cccc3s2)cc1 | – | – | – | – | – | – | – | – | – | – | – | – | – | – | – | – | – | – | – | – | Ki [28]: 18.8 nM; Activity [29]: Active; Activity [30]: Active; Activity [31]: Active
CNc1ccc(-c2nc3cccc(O)c3s2)cc1 | – | – | – | – | – | – | – | – | – | – | – | – | – | – | – | – | – | – | – | – | Ki [28]: 11.2 nM; Activity [29]: Active; Activity [30]: Active; Activity [32]: Active; Activity [33]: Active; Activity [31]: Active
CNc1ccc(-c2nc3ccc(O)cc3s2)cc1 [PITTSBURGH COMPOUND B UNLABELLED] | 7.9 %ID | 2.7 %ID | 19.9 % ID/g | 9.1 % ID/g | 7.9 % ID/g | 5 % ID/g | 3.6 % ID/g | 0.6 % ID/g | 1.6 % ID/g | 0.3 % ID/g | 3.1 % ID/g | 1.1 % ID/g | 0.2 %ID | 24.4 %ID | 10.3 %ID | 4.8 %ID | 15.6 %ID | 9.8 %ID | 12 %ID | 42.5 %ID | Drug uptake [24]: 1.1 %ID; Drug uptake [25]: 0.2 %ID; Drug uptake [26]: 0.2 %ID; Drug uptake [27]: 0 %ID
[11CH3]Nc1ccc(-c2nc3cccc(O)c3s2)cc1 | 9.8 %ID | 1.2 %ID | 16.9 % ID/g | 4.8 % ID/g | 14.5 % ID/g | 4 % ID/g | 2.6 % ID/g | 0.16 % ID/g | 2.8 % ID/g | 0.1 % ID/g | 4.6 % ID/g | 0.57 % ID/g | 0.58 %ID | 24.8 %ID | 9 %ID | 2.5 %ID | 27.8 %ID | 7.1 %ID | 9.4 %ID | 54.7 %ID | Ratio [13]: 12; logD [15]: 2.45; Drug uptake [24]: 0.83 %ID; Drug uptake [25]: 0.05 %ID; Drug uptake [26]: 0.22 %ID; Drug uptake [27]: 0.01 %ID
CNc1ccc(-c2nc3cc(O)ccc3s2)cc1 | – | – | – | – | – | – | – | – | – | – | – | – | – | – | – | – | – | – | – | – | Ki [28]: 11.5 nM; Activity [29]: Active; Activity [30]: Active; Activity [34]: Active; Activity [32]: Active; Activity [33]: Active; Activity [31]: Active
[11CH3]Nc1ccc(-c2nc3cc(O)ccc3s2)cc1 | 6 %ID | 0.5 %ID | 14.2 % ID/g | 1.2 % ID/g | 12.1 % ID/g | 2.2 % ID/g | 4.3 % ID/g | 0.09 % ID/g | 4.4 % ID/g | 0.08 % ID/g | 2.5 % ID/g | 0.21 % ID/g | 0.35 %ID | 14.6 %ID | 8.1 %ID | 0.7 %ID | 25.8 %ID | 4.2 %ID | 12.9 %ID | 73.7 %ID | Drug uptake [14]: 78 %ID; logD [15]: 2.48; Drug uptake [24]: 1.3 %ID; Drug uptake [25]: 0.03 %ID; Drug uptake [26]: 0.57 %ID; Drug uptake [27]: 0.01 %ID
